Calls of active or inactive are those of the source.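 How the source made its calls: active means AC50 at or below twice the top valid dose for that sample, with falling signal; inconclusive means flat curve with inhibition of 30 to 70%, or poor fit; inactive means activity in the wrong direction, plus the rest.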
Molecular target: Scavenger receptor class B member 1 (Mus musculus) (UniProt Q61009)
Experiment: inhibitors of HDL uptake via mouse SR-BI, dose response, ldlA[mSR-BI] CHO cells, fluorescence plate reader, dry powder, set 8 (AID 602285)
Conditions: DiI-HDL uptake fluorescence, 3 h
Procedure, shortened: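 Reagent: DiI-labelled HDL, 10 µg protein/mL / System: ldlA[mSR-BI] cells, LDL receptor-deficient CHO line overexpressing murine SR-BI / Times: overnight cell plating, then 3 h compound and DiI-HDL exposure at 37 °C / Dosing: pin-transferred compounds, dose series / Detection: Washed-cell DiI fluorescence, ex 550/em 595 nm / Buffer or medium: Ham's F12, fatty acid-free BSA, HEPES pH 7.4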

Chain of Scavenger receptor class B member 1 (Mus musculus) (Q61009 whole entry, looked up): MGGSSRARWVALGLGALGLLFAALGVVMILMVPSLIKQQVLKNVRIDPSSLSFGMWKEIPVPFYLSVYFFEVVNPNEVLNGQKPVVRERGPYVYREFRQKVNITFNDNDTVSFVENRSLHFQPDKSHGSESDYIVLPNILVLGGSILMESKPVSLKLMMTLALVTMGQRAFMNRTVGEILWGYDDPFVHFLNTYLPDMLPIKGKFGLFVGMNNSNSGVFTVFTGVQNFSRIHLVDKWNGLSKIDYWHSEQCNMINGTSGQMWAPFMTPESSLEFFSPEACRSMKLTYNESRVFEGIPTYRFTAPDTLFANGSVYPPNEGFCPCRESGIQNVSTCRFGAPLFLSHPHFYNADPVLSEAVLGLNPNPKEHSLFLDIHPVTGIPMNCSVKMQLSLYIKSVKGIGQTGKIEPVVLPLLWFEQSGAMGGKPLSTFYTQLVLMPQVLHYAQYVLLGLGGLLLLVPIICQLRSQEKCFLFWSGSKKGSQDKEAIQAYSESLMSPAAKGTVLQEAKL

| Compound | AC50 |
| --- | --- |
| CC(C)NC(=O)Nc1ccc2c(c1)C(=O)N([C@H](C)CO)C[C@@H](C)[C@H](CN(C)S(=O)(=O)c1ccc(Cl)cc1)O2 | 123 nM |
| C[C@@H]1CN([C@H](C)CO)C(=O)c2cc(NC(=O)Cc3cn(C)c4ccccc34)ccc2O[C@H]1CN(C)Cc1ccc(C(=O)O)cc1 | 11800 nM |
| Cc1noc(C)c1NC(=O)N(C)C[C@H]1Oc2cc(C#CCC3CCCC3)ccc2S(=O)(=O)N([C@H](C)CO)C[C@@H]1C | 94 nM |
| Cc1noc(C)c1NC(=O)N(C)C[C@@H]1Oc2ccc(NC(=O)Cc3cn(C)c4ccccc34)cc2C(=O)N([C@H](C)CO)C[C@H]1C | 6970 nM |
| C[C@@H]1CN([C@H](C)CO)C(=O)c2cc(NC(=O)CCC(F)(F)F)ccc2O[C@H]1CN(C)S(=O)(=O)c1ccc(Cl)cc1 | 258 nM |
| C[C@@H]1CN([C@H](C)CO)C(=O)c2cc(NC(=O)Cc3cn(C)c4ccccc34)ccc2O[C@H]1CN(C)S(C)(=O)=O | 9870 nM |
| Cc1noc(C)c1S(=O)(=O)Nc1ccc2c(c1)C(=O)N([C@H](C)CO)C[C@@H](C)[C@H](CN(C)S(=O)(=O)c1ccc(Cl)cc1)O2 | 297 nM |
| C[C@@H]1CN([C@H](C)CO)C(=O)c2cc(NS(=O)(=O)c3cn(C)cn3)ccc2O[C@H]1CN(C)S(=O)(=O)c1ccc(Cl)cc1 | 3390 nM |
| COCC(=O)N1CCc2cc(-c3csc(NC(=O)c4cc(OC)cc(OC)c4)n3)ccc21 | < 15 nM |
| C[C@H]1CN([C@@H](C)CO)C(=O)c2cc(NC(=O)Cc3cn(C)c4ccccc34)ccc2O[C@@H]1CN(C)S(=O)(=O)c1ccc(Cl)cc1 | 17400 nM |
| C[C@@H]1CN([C@H](C)CO)C(=O)c2cc(NC(=O)Cc3cn(C)c4ccccc34)ccc2O[C@H]1CN(C)S(=O)(=O)c1cn(C)cn1 | 6390 nM |
| C[C@@H]1CN([C@H](C)CO)C(=O)c2cc(NC(=O)C3CC3)ccc2O[C@H]1CN(C)S(=O)(=O)c1ccc(Cl)cc1 | 2060 nM |
| C[C@@H]1CN([C@H](C)CO)C(=O)c2cc(NC(=O)Cc3cn(C)c4ccccc34)ccc2O[C@H]1CN(C)C(=O)Nc1ccccc1 | 4920 nM |
| C[C@@H]1CN([C@H](C)CO)C(=O)c2cc(NC(=O)Cn3cnnn3)ccc2O[C@H]1CN(C)S(=O)(=O)c1ccc(Cl)cc1 | 10300 nM |
| C[C@@H]1CN([C@H](C)CO)C(=O)c2cc(NC(=O)Cc3cn(C)c4ccccc34)ccc2O[C@H]1CN(C)Cc1ccncc1 | 1300 nM |
| C[C@@H]1CN([C@H](C)CO)C(=O)c2cc(NC(=O)Cc3cn(C)c4ccccc34)ccc2O[C@H]1CN(C)C | 17900 nM |
| C[C@@H]1CN([C@H](C)CO)C(=O)c2cc(NC(=O)Cc3cn(C)c4ccccc34)ccc2O[C@H]1CN(C)CC1CCCCC1 | 9240 nM |
| C[C@@H]1CN([C@H](C)CO)C(=O)c2cc(NC(=O)C3CCCCC3)ccc2O[C@H]1CN(C)S(=O)(=O)c1ccc(Cl)cc1 | 30.4 nM |
| C[C@@H]1CN([C@H](C)CO)C(=O)c2cc(NS(=O)(=O)c3ccc(F)cc3)ccc2O[C@H]1CN(C)S(=O)(=O)c1ccc(Cl)cc1 | 13700 nM |
| COc1ccc(CN(C)C[C@@H]2Oc3ccc(NC(=O)Cc4cn(C)c5ccccc45)cc3C(=O)N([C@H](C)CO)C[C@H]2C)cc1 | 2550 nM |
| C[C@@H]1CN([C@H](C)CO)C(=O)c2cc(NC(=O)Cc3cn(C)c4ccccc34)ccc2O[C@H]1CN(C)Cc1ccccc1 | 1550 nM |
| Cc1ccc(S(=O)(=O)N(C)C[C@@H]2Oc3ccc(NC(=O)Cc4cn(C)c5ccccc45)cc3C(=O)N([C@H](C)CO)C[C@H]2C)cc1 | 210 nM |
| C[C@H](CO)N1C[C@H](C)[C@H](CN(C)C)Oc2c(NS(C)(=O)=O)cccc2C1=O | > 70000 nM (inactive) |
| C[C@@H]1CN([C@H](C)CO)C(=O)c2cc(NC(=O)Nc3cccc4ccccc34)ccc2O[C@H]1CN(C)S(=O)(=O)c1ccc(Cl)cc1 | 165 nM |

Same assay, conditions: DiI-HDL uptake fluorescence, 3 h, at 11 µM (top of the series)

| Compound | activity change, negative = inhibition |
| --- | --- |
| C[C@@H]1CN([C@H](C)CN)C(=O)c2cc(NC(=O)Cc3cn(C)c4ccccc34)ccc2O[C@H]1CN(C)S(=O)(=O)c1ccc(Cl)cc1 | inactive |

Same assay, conditions: DiI-HDL uptake fluorescence, 3 h, at 35 µM (top of the series)

| Compound | activity change, negative = inhibition |
| --- | --- |
| Cc1ccccc1-c1ccc2c(c1)O[C@H](CN(C)C(=O)Nc1ccc(F)cc1)[C@H](C)CN([C@H](C)CO)S2(=O)=O | inactive |
| C[C@@H]1CN([C@@H](C)CO)C(=O)Cc2cc(NS(=O)(=O)c3cn(C)cn3)ccc2O[C@H]1CN(C)Cc1ccc(Cl)c(Cl)c1 | inactive |
| CO[C@H]1CN(C)C(=O)c2ccc(NC(=O)C3CCCC3)cc2OC[C@@H](C)N(C(=O)CC2CC2)C[C@@H]1C | inactive |
| C[C@@H]1CN([C@H](C)CO)C(=O)c2cc(NC(=O)Cc3cn(C)c4ccccc34)ccc2O[C@H]1CN(C)Cc1ccc(Oc2ccccc2)cc1 | inactive |

— PubChem BioAssay AID602285 (Broad Institute, 2012)
